We go through 9 molecules from ChEMBL document CHEMBL1828531, “Pyrazol-3-propanoic acid derivatives as novel inhibitors of leukotriene biosynthesis in human neutrophils” (Eur J Med Chem, 2011).

In assay [1] the target is Prostaglandin G/H synthase 1 (Homo sapiens, UniProt P23219). The assay can be described thus: Inhibition of COX1-mediated 12-HHT production in human platelet assessed as residual activity at 10 uM after 5 mins by HPLC analysis. A digest of the protocol: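 Washed human platelets, 10^8/mL in PBS with 1 mM CaCl2, preincubated with compound 4 min at 4 °C then 1 min at 37 °C. 5 µM AA added for 5 min at 37 °C. Methanol/HCl stop, PGB1 added, 12-HHT by HPLC. Residual activity at 10 µM. IC50 by interpolation from 4–5 concentrations.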
Prostaglandin G/H synthase 1, sequence (P23219 whole entry): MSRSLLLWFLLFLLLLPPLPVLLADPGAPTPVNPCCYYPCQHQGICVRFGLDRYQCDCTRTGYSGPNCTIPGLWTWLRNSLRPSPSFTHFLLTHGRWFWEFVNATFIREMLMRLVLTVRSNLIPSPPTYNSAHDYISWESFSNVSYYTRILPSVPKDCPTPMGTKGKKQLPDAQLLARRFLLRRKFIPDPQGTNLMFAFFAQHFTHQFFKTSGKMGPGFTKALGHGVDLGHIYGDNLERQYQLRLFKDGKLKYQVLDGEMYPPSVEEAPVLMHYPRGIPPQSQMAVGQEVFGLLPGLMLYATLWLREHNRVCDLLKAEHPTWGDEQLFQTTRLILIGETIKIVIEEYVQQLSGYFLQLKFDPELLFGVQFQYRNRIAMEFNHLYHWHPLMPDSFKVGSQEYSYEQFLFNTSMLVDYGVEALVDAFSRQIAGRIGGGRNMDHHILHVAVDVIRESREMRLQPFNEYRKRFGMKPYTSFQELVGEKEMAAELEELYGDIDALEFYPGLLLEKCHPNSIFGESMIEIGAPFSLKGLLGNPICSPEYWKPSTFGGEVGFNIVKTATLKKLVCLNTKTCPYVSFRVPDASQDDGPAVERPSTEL

Assay [2] concerns the target T1, Polyunsaturated fatty acid 5-lipoxygenase (Homo sapiens, UniProt P09917).
T1 sequence (P09917 whole entry): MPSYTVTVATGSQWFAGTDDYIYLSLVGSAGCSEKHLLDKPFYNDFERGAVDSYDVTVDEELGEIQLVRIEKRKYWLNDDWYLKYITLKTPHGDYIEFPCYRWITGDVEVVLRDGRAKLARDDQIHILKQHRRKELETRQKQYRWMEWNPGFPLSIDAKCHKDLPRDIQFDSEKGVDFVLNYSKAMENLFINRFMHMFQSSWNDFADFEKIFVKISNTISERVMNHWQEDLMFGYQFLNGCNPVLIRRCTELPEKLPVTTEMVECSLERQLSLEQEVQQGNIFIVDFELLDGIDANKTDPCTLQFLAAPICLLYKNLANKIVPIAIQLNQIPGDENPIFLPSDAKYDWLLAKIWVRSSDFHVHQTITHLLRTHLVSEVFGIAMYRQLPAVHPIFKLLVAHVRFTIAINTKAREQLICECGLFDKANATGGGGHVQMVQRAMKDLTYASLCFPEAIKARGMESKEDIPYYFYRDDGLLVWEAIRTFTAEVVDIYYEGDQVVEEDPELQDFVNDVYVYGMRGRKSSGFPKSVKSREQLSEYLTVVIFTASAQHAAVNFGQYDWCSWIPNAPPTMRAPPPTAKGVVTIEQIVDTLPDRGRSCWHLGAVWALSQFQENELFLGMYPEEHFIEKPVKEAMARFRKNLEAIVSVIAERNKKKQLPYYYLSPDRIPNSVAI
The assay can be described thus: Inhibition of 5-Lipoxygenase in arachidonic acid-stimulated human neutrophils after 15 mins by HPLC analysis in presence of A23187. The method in brief:
(§1)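 Human neutrophils, 5 × 10^6/mL in PBS/glucose/1 mM CaCl2, preincubated 15 min at RT, then 2.5 µM A23187 plus 20 µM AA for 10 min at 37 °C. Methanol stop, PGB1 internal standard, HPLC of LTB4, its all-trans isomers and 5-H(p)ETE. Residual % versus 0.3% DMSO vehicle, mean ± SEM, n = 3–5. IC50 by linear interpolation from 4–5 concentrations.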

Assay [3] deals with A549. The assay can be described thus: Inhibition of mPGES1-mediated PGE2 production in IL1-beta stimulated human A549 cells assessed as residual activity at 10 uM after 15 mins. Format: cell-based. The method in brief: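 Microsomes from IL-1β (1 ng/ml, 72 h) stimulated A549 cells, diluted in 0.1 M potassium phosphate pH 7.4 with 2.5 mM glutathione. Compound or 1% DMSO added, 15 min at 4 °C. Started with 20 µM PGH2 (final), 1 min at 4 °C. Stopped with FeCl2/citric acid containing 11β-PGE2 internal standard. PGE2 by RP-C18 solid-phase extraction and peak integration.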

Assay [4] concerns the target T2, Polyunsaturated fatty acid lipoxygenase ALOX12 (Homo sapiens, UniProt P18054).
T2 sequence (P18054 whole entry): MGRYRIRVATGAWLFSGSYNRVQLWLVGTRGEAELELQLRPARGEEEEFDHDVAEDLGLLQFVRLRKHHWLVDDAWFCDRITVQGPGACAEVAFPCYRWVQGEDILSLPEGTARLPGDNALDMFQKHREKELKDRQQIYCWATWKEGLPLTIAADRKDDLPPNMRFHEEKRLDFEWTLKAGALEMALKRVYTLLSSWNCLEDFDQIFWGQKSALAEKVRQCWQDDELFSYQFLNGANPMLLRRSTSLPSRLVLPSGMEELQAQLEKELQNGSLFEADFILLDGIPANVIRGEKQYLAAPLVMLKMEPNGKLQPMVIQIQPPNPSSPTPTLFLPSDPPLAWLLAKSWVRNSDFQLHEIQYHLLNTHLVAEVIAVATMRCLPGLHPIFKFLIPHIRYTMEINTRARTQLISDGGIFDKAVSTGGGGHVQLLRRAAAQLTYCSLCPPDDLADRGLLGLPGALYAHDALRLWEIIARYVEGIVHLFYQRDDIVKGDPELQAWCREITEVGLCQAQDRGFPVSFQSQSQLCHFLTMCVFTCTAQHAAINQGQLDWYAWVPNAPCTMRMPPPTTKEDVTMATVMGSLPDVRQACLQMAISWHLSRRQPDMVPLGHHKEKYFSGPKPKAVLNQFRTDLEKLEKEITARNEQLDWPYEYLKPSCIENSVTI
The assay can be described thus: Inhibition of 12-Lipoxygenase-mediated 12-HETE in human neutrophil after 15 mins by HPLC analysis. A digest of the protocol: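 Freshly isolated human blood neutrophils, 5 × 10^6/mL in PBS pH 7.4 with 1 mg/mL glucose and 1 mM CaCl2, preincubated with compound 15 min at RT. Stimulated with 2.5 µM A23187 plus 20 µM AA for 10 min at 37 °C. Stopped with methanol/HCl, PGB1 internal standard. 12-HETE or 15-HETE measured by HPLC. Residual activity tested at 30 µM.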

For assay [5], the target named is T3, Polyunsaturated fatty acid 5-lipoxygenase (Homo sapiens) (UniProt P09917).
T3 sequence (whole entry): T1 sequence (P09917 whole entry)
The assay can be described thus: Inhibition of 5-Lipoxygenase in arachidonic acid-stimulated human neutrophils assessed as residual activity at 10 uM after 15 mins by HPLC analysis in presence of A23187. A digest of the protocol:
as §1

Each structure is given as a SMILES string. A value given as a limit tells only on which side of the number the result lay.

For orientation: IC50 means the concentration that inhibits the measured activity by half. As to `CC(C)(C)c1ccc(CN2CCN(C(=O)CCc3cc(-c4ccc(F)cc4)n(-c4ccc(Cl)nn4)n3)CC2)cc1`, the Activity came out at 82.9% in assay [1], 75.6% in assay [3] and 23.4% in assay [5]. The values for the IC50 in assay [2] and in assay [4] were 1.6 µM and greater than 10 µM, respectively.
With `Cc1ccc(-c2cc(CCC(=O)Oc3ccc(C(C)C)cc3)nn2-c2ccc3ccccc3n2)cc1`, the concentration for half-maximal inhibition (IC50) in assay [2] and in assay [4] was greater than 10 µM in each case. The Activity in assay [3] turned out to be 88%; in assay [5], 65.4%.
Regarding `Cc1ccc(-c2cc(CCC(=O)N3CCN(Cc4ccc(C(C)(C)C)cc4)CC3)nn2-c2ccc3ccccc3n2)cc1`, the Activity came out at 8.2% in assay [1], 75% in assay [3] and 16.4% in assay [5]. In addition, the concentration for half-maximal inhibition (IC50) in assay [2] was 3.5 µM; in assay [4] it was greater than 10 µM.
Regarding `CCOC(=O)C1CCN(C(=O)CCc2cc(-c3ccc(C)cc3)n(-c3ccccc3)n2)CC1`, the results for the Activity in assay [1], in assay [3] and in assay [5] were 57.1%, 82.6% and 6.7%, respectively. Moreover, the concentration for half-maximal inhibition (IC50) in assay [2] was 2.4 µM; in assay [4], greater than 10 µM.
On to `Cc1ccc(-c2cc(CCC(=O)Oc3ccc(C(C)C)cc3)nn2-c2ccc(Cl)nn2)cc1`, for which the Activity in assay [1] turned out to be 51.1%; in assay [3] it was 91.4%; in assay [5], 46.4%. Moreover, the values for the IC50 in assay [2] and in assay [4] were 8 µM and greater than 10 µM, respectively.
The corresponding values for `Cc1ccc(-c2cc(CCC(=O)N3CCN(Cc4ccc(C(C)(C)C)cc4)CC3)nn2-c2ccccc2)cc1` are 21%, 84.6%, 13.5%, 2.7 µM and greater than 10 µM.
The corresponding values for `CCOC(=O)C1CCN(C(=O)CCc2cc(-c3ccc(C(F)(F)F)cc3)n(-c3ccc(Cl)nn3)n2)CC1` are 102%, 103%, 62%, 15 µM and greater than 10 µM.
On to `Cc1ccc(-c2cc(CCC(=O)Oc3ccc(C(C)C)cc3)nn2-c2ccccc2)cc1`, for which the Activity came out at 10.6% in assay [1], 108% in assay [3] and 20.4% in assay [5]. The IC50 in assay [2] was 2 µM; in assay [4], greater than 10 µM.
The corresponding values for `CCOC(=O)C1CCN(C(=O)CCc2cc(-c3ccc(C)cc3)n(-c3ccc4ccccc4n3)n2)CC1` are 15.9%, 84%, 25.8%, 4 µM and greater than 10 µM.
